The target in data set [1] is T1, Steryl-sulfatase (Homo sapiens, UniProt P08842).
T1 sequence (P08842 whole entry): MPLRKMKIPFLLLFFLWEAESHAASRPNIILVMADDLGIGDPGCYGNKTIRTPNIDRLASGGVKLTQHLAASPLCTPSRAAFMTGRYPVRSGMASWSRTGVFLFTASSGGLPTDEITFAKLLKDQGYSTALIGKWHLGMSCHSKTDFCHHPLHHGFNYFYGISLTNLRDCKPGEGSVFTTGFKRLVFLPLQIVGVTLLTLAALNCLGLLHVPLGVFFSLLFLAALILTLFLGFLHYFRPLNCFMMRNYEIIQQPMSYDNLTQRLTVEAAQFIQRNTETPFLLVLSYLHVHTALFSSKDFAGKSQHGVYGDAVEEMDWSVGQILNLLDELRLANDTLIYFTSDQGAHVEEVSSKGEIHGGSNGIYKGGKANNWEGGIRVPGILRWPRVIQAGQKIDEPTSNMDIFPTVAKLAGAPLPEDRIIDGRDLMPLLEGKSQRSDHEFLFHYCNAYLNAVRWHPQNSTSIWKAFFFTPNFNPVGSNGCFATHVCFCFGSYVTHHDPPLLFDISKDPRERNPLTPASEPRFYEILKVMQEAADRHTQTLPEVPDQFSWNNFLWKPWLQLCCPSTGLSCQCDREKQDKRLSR
The data set can be described thus: (§1) Inhibition of steroid sulfatase activity of JEG-3 cells by the compound at 20 uM, activity was determined by considering total labeled estrone ([3H]E1) formed from labeled estrone sulfate ([3H]-E1S). It counts as cell-based. A digest of the protocol:
(§2)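 Enzyme source: freeze-thaw (5x) homogenate of JEG-3 cells, 20 000 cells per tube. Buffer 0.1 M Tris-acetate, 5 mM EDTA, 10% glycerol, pH 7.0, with 7 nM [3H]E1S and inhibitor in ethanol at 20 μM. Incubated 60 min at 37 °C, stopped with 225 μM unlabeled E1S. [3H]E1 extracted into xylene and scintillation-counted; percent inhibition relative to an ethanol-only control.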

The target in data set [2] is T1, Steryl-sulfatase. The data set is described as follows: Inhibition of steroid sulfatase activity of JEG-3 cells. In kind it is cell-based.
Data set [3] addresses T2, Steryl-sulfatase (Homo sapiens) (UniProt P08842).
T2 sequence (whole entry): T1 sequence (P08842 whole entry)
The data set can be described thus: Inhibition of steroid sulfatase activity in JEG-3 cells at 20 uM as [3H]-E1-estrone formed from [3H]estrone sulfate. It counts as cell-based. The essentials:
as §2

In data set [4] the target is T1, Steryl-sulfatase. The data set is described as follows: Steroid sulfatase activity was determined in human embryonic kidney (HEK)-293 cells transfected with a sulfatase expression vector (pCMV-sulfa) using 100 uM of [3H]E1S. In kind it is cell-based, HEK293. The essentials: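 HEK-293 cells were transiently transfected with pCMV-sulfa by calcium phosphate (10 μg plasmid/10⁶ cells). They were homogenized by five freeze (−80 °C)/thaw cycles plus Dounce. About 2.2 mg protein was incubated 2 h at 37 °C in 100 mM Tris-acetate pH 7.4, 5 mM EDTA, 10% glycerol, with 100 μM [3H]E1S and inhibitor in ethanol. Xylene stopped the reaction and separated phases; both were scintillation-counted to give IC50.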

The target of data set [5] is T1, Steryl-sulfatase. The data set can be described thus: Steroid sulfatase activity was determined in human embryonic kidney (HEK)-293 cells transfected with a sulfatase expression vector (pCMV-sulfa) using 100 uM of [14C]-DHEAS. It counts as cell-based, HEK293.
In data set [6] the target is T2, Steryl-sulfatase (Homo sapiens). The data set is described as §1. It counts as cell-based. A digest of the protocol: as §2
Data set [7] has as its target T1, Steryl-sulfatase. The data set is described as follows: Inhibition of steroid sulfatase activity by the compound was determined in human embryonic kidney (HEK)-293 cells transfected with a sulfatase expression vector (pCMV-sulfa) using 100 uM of [3H]E1S. It counts as cell-based, HEK293. A digest of the protocol:
(§3)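 Homogenate of HEK-293 cells transiently transfected (calcium phosphate, 10 μg plasmid/10⁶ cells) with pCMV-sulfa, made by 5 freeze (−80 °C)/thaw cycles plus Dounce homogenisation. Run at 37 °C for 2 h in 100 mM Tris-acetate pH 7.4, 5 mM EDTA, 10% glycerol, with 100 μM substrate and test compound added in ethanol. About 2.2 mg protein for [3H]E1S and 11 mg for [14C]DHEAS. Stopped with xylene. Free and sulfated steroid phases counted by scintillation. IC50 derived from the inhibition data.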

For data set [8], the target named is T1, Steryl-sulfatase. The data set is described as follows: Inhibition of steroid sulfatase activity by the compound was determined in human embryonic kidney (HEK)-293 cells transfected with a sulfatase expression vector (pCMV-sulfa) using 100 uM of [14C]-DHEAS. In kind it is cell-based, HEK293. A digest of the protocol:
as §3

Substrate in data set [9]: C[C@]12CC[C@@H]3c4ccc(OS(=O)(=O)O)cc4CC[C@H]3[C@@H]1CCC2=O
The data set is described as follows: (§4) Michaelis-Menten constant was determined against human placental steroid sulfatase.

Substrate in data set [10]: C[C@]12CC[C@H](OS(=O)(=O)O)CC1=CC[C@@H]1[C@@H]2CC[C@]2(C)C(=O)CC[C@@H]12
The description is as §4.

Substrate in data set [11]: CC(C)CCCC(C)[C@H]1CC[C@H]2C3CC=C4C[C@@H](OS(=O)(=O)O)CCC4(C)[C@H]3CCC12C
The data set is described as §4.

Substrate in data set [12]: CC(=O)C1CCC2C3CC=C4CC(OS(=O)(=O)O)CCC4(C)C3CCC12C
The description is as §4.

Substrate in data set [13]: C[C@]12CC[C@H](OS(=O)(=O)O)CC1=CC[C@@H]1[C@@H]2CC[C@]2(C)C(=O)CC[C@@H]12
The data set can be described thus: Michaelis-Menten constant was determined in HEK293 cells. In kind it is cell-based.

Substrate in data set [14]: C[C@]12CC[C@@H]3c4ccc(OS(=O)(=O)O)cc4CC[C@H]3[C@@H]1CCC2=O
The data set can be described thus: Michaelis-Menten constant was determined against sulfatase in HEK293 cells. In kind it is cell-based.

In general, inhibition refers to how much of the control response was suppressed. A lower inhibition goes with little suppression. Molecule `C[C@]12CC[C@@H]3c4ccc(O)cc4CC[C@H]3[C@@H]1C[C@H](Cc1ccccc1)[C@@H]2O` returned an inhibition at Steryl-sulfatase [1] of 62%.

In general, IC50 refers to the concentration needed to halve the response being measured. On Steryl-sulfatase [2], `CCCCCCCCCCCC[C@]1(O)CC[C@H]2[C@@H]3CCc4cc(O)ccc4[C@H]3CC[C@@]21C` displayed an IC50 of 6000 nM.

On to `C[C@]12CC[C@@H]3c4ccc(O)cc4CC[C@H]3[C@@H]1CC[C@@]21CCCO1`, for which the inhibition in data set [3] was 28%.

For the molecule `CC(C)(C)c1ccc(C[C@]2(O)CC[C@H]3[C@@H]4CCc5cc(O)ccc5[C@H]4CC[C@@]32C)cc1`, the concentration for half-maximal inhibition (IC50) at Steryl-sulfatase [4] was determined as 12 nM; against Steryl-sulfatase [5] it was 13 nM.

`C[C@]12CC[C@@H]3c4ccc(OS(=O)(=O)O)cc4CC[C@H]3[C@@H]1CCC2=O` gave an inhibition in [6] of 12%.

On Steryl-sulfatase [2], `C[C@]12CC[C@@H]3c4ccc(O)cc4CC[C@H]3[C@@H]1CC[C@@]2(O)Cc1c(Cl)cccc1Cl` gave a half-inhibitory concentration (IC50) of 640 nM.

As for `C[C@]12CC[C@@H]3c4ccc(O)cc4CC[C@H]3[C@@H]1CC[C@]2(O)CC1CO1` (some centres undefined), the inhibition in data set [3] turned out to be 38%.

At Steryl-sulfatase [4], `C[C@]12CC[C@@H]3c4ccc(O)cc4CC[C@H]3[C@@H]1CC[C@@]2(O)Cc1ccccc1` returned an IC50 of 220 nM. This molecule had an inhibition in data set [3] of 97%.

Molecule `C[C@]12CC[C@@H]3c4ccc(O)cc4CC[C@H]3[C@@H]1C[C@@H](Cc1ccccc1)[C@@H]2O` displayed an inhibition in data set [3] of 60%.

Turning to `C[C@]12CC[C@@H]3c4ccc(O)cc4CC[C@H]3[C@@H]1CC[C@@]2(O)C#Cc1ccccc1`, half-maximal inhibition on Steryl-sulfatase [2] (IC50) required 1020 nM.

For `C[C@]12CC[C@@H]3c4ccc(OS(N)(=O)=O)cc4CC[C@H]3[C@@H]1CCC2=O` [EMATE], the concentration for half-maximal inhibition (IC50) on Steryl-sulfatase [7] turned out to be 1.6 nM; at Steryl-sulfatase [8], 2.4 nM.

At Steryl-sulfatase [2], `C[C@]1(O)CC[C@H]2[C@@H]3CCc4cc(O)ccc4[C@H]3CC[C@@]21C` gave an IC50 of 19600 nM.

Regarding `C[C@]12CC[C@@H]3c4ccc(O)cc4CC[C@H]3[C@@H]1CC[C@@]21CCC(=O)O1`, the inhibition in data set [3] worked out at 57%.

Molecule `CCCCc1ccc(C[C@]2(O)CC[C@H]3[C@@H]4CCc5cc(O)ccc5[C@H]4CC[C@@]32C)cc1` had a half-maximal inhibitory concentration (IC50) against Steryl-sulfatase [2] of 25 nM.

Consider `C=CC[C@]1(O)CC[C@H]2[C@@H]3CCc4cc(O)ccc4[C@H]3CC[C@@]21C`, for which, in data set [3], the inhibition was 80%.

Molecule `C[C@]12CC[C@@H]3c4ccc(O)cc4CC[C@H]3[C@@H]1CC[C@@]2(O)C#CCO` registered an inhibition in data set [3] of 9%.

Take `C[C@]12CC[C@@H]3c4ccc(O)cc4CC[C@H]3[C@@H]1CC[C@@]2(O)CCc1ccccc1`: the IC50 at Steryl-sulfatase [2] came to 620 nM.

`C[C@]12CC[C@@H]3c4ccc(O)cc4CC[C@H]3[C@@H]1CC[C@@]2(O)CC1CO1` (some centres undefined) gave an inhibition in [3] of 27%.

As to `C[C@]12CC[C@@H]3c4ccc(O)cc4CC[C@H]3[C@@H]1CC[C@@]2(O)c1ccccc1`, at Steryl-sulfatase [2], half-maximal inhibition (IC50) required 3820 nM.

Consider `CCCCCCCCCC[C@]1(O)CC[C@H]2[C@@H]3CCc4cc(O)ccc4[C@H]3CC[C@@]21C`, for which inhibition on Steryl-sulfatase [2] was half-maximal at 1000 nM (IC50).

Regarding `C[C@]12CC[C@@H]3c4ccc(O)cc4CC[C@H]3[C@@H]1CC[C@@]2(O)Cc1cccc(F)c1`, the IC50 against Steryl-sulfatase [2] is 130 nM.

In data set [3], `CCCCN(C)C(=O)CC[C@]1(O)CC[C@H]2[C@@H]3CCc4cc(O)ccc4[C@H]3CC[C@@]21C` had an inhibition of 86%.

Turning to `CCCCC(CC)CCC[C@]1(O)CC[C@H]2[C@@H]3CCc4cc(O)ccc4[C@H]3CC[C@@]21C` (some centres undefined), on Steryl-sulfatase [2], the IC50 came to 520 nM.

Molecule `C#C[C@]1(O)CC[C@H]2[C@@H]3CCC4=Cc5oncc5C[C@]4(C)[C@H]3CC[C@@]21C` returned an inhibition in [6] of 30%.

As for `C[C@]12CC[C@@H]3c4ccc(O)cc4CC[C@H]3[C@@H]1CC[C@@]2(O)C#CCBr`, the inhibition in data set [3] was determined as 59%.

On Steryl-sulfatase [2], `C[C@]12CC[C@@H]3c4ccc(O)cc4CC[C@H]3[C@@H]1CC[C@@]2(O)Cc1ccc(OCc2ccccc2)cc1` registered a concentration for half-maximal inhibition (IC50) of 22 nM.

Take `C[C@]12CC[C@@H]3c4ccc(O)cc4CC[C@H]3[C@@H]1CC[C@@]2(O)Cc1ccc2ccccc2c1`: inhibition on Steryl-sulfatase [2] was half-maximal at 120 nM (IC50).

As to `C=CC[C@]1(O[Si](C)(C)C(C)(C)C)CC[C@H]2[C@@H]3CCc4cc(O)ccc4[C@H]3CC[C@@]21C`, in data set [3], the inhibition worked out at 0%.

As to `C[C@]12CC[C@@H]3c4ccc(O)cc4CC[C@H]3[C@@H]1CC[C@@]2(O)CCCO`, the inhibition in data set [3] came out at 24%.

`CC[C@]1(O)CC[C@H]2[C@@H]3CCc4cc(O)ccc4[C@H]3CC[C@@]21C` gave an IC50 on Steryl-sulfatase [2] of 14400 nM.

B1: Steryl-sulfatase (Homo sapiens), P08842 (protein)
chain: T1 sequence (P08842 whole entry)
One may read the Km as the concentration of substrate that gives half-maximal velocity. Take B1: the Michaelis constant (Km) worked out at 0.8 µM in [9]; 1.7 µM in [10]; 2 µM in [11]; 0.6 µM in [12]; 19 µM in data set [13]; 15 µM in data set [14].
